# Active and inactive are the calls of the source. The calls are words filed in the database; no cut-off is given here.
# Columns and labels:
# [1] = (§1) Cytotoxicity against rat MAT-LyLu cells after 72 hrs by XTT assay; type: functional, cell-based; conditions: MAT-Ly-Lu
# Procedure, shortened: (§2)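 Compounds in DMSO (5-100 µg/ml, final DMSO <0.2%) were added for 72 h. XTT was then added (4 h, 37°C) and formazan read at 492 nm. IC50 is the 50% viability drop versus vehicle. Three experiments, five wells each, mean ± SEM.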
# [2] = (§3) Cytotoxicity against human PC3 cells after 72 hrs by XTT assay; type: functional, cell-based; conditions: PC-3, 72 h; procedure, shortened: as §2
# LNCaP [3] = assay: Cytotoxicity against human LNCAP cells after 72 hrs by XTT assay; type: functional, cell-based; procedure, shortened: as §2
# MAT-Ly-Lu = assay: as §1; type: functional, cell-based; procedure, shortened: as §2
# PC-3 [4] = assay: as §3; type: functional, cell-based; procedure, shortened: as §2
# [5] = Inhibition of clonogenic potential of human PC3 cells grown on semi-soft agar medium assessed as colony formation at cytotoxic IC50 level incubated for 2 weeks post dose by crystal violet staining based light microscopy relative to control; type: functional, PC-3; parameters: scale not given: the % may be the effect or the level left
# Procedure, shortened: (§4)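 Cells (1×10^5) in RPMI with 20% FBS and 0.3% Noble agar were layered over a 0.6% agar/RPMI base, held 15 min at room temperature, then incubated 24 h at 37°C. Compound in 1 mL medium was added the next day. After 2 weeks, cells were stained with 0.01% crystal violet (18 h, 37°C). Colony number and relative size were scored by light microscopy against vehicle. Three independent experiments, mean ± SEM.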
# [6] = Inhibition of clonogenic potential of rat MAT-LyLu cells grown on semi-soft agar medium assessed as relative colony size ratio at cytotoxic IC50 level incubated for 2 weeks post dose by crystal violet staining based light microscopy (reference value: 1 +/- 0.05); type: functional, MAT-Ly-Lu; procedure, shortened: as §4
# [7] = Inhibition of clonogenic potential of rat MAT-LyLu cells grown on semi-soft agar medium assessed as colony formation at cytotoxic IC50 level incubated for 2 weeks post dose by crystal violet staining based light microscopy relative to control; type: functional, MAT-Ly-Lu; parameters: scale not given: the % may be the effect or the level left; procedure, shortened: as §4
# PC-3 [8] = assay: Inhibition of EGF-induced cell migration of human PC3 cells at cytotoxic IC50 level incubated for 24 hrs in presence of EGF by light microscopy based wound healing assay; type: functional
# Procedure, shortened: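 PC-3 cells (8×10^4 per well) were grown to confluence (48 h, 37°C) and the monolayer scratched with a pipette tip. After a PBS wash, compound in fresh medium was added with […] (1 pg/ml) for 24 h. Wound area was imaged at 0 and 24 h and expressed as % closure of the original wound. Three independent experiments, mean ± SEM.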
# LNCaP [9] = assay: Inhibition of cell invasion of human LNCAP cells pre-treated at cytotoxic IC50 level followed by further 18 hrs incubation by matrigel coated Boyden chamber assay; type: functional, cell-based
# Procedure, shortened: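 LNCaP cells (1×10^5 cells/ml) were pretreated for 24 h, then seeded in serum-free medium onto a Matrigel-coated […] membrane over medium with 20% FBS (18 h, 37°C). Invaded cells were stained with calcein (4 µg/ml in HBSS, 1 h) and fluorescence read at 485/530 nm. Inhibition is relative to vehicle. Three independent experiments, mean ± SEM.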
# LNCaP [10] = assay: Inhibition of clonogenic potential of human LNCAP cells grown on semi-soft agar medium assessed as colony formation at cytotoxic IC50 level incubated for 2 weeks post dose by crystal violet staining based light microscopy relative to control; type: functional; parameters: scale not given: the % may be the effect or the level left; procedure, shortened: as §4
# [11] = biological target: Matrix metalloproteinase-9 (Homo sapiens) (UniProt P14780); assay: Inhibition of MMP9 in human PC3 cells assessed as reduction in MMP-mediated gelatinolytic activity at cytotoxic IC50 level incubated for 24 hrs by zymography; type: cell-based; conditions: PC-3
# Matrix metalloproteinase-9 (Homo sapiens), sequence (P14780 whole entry): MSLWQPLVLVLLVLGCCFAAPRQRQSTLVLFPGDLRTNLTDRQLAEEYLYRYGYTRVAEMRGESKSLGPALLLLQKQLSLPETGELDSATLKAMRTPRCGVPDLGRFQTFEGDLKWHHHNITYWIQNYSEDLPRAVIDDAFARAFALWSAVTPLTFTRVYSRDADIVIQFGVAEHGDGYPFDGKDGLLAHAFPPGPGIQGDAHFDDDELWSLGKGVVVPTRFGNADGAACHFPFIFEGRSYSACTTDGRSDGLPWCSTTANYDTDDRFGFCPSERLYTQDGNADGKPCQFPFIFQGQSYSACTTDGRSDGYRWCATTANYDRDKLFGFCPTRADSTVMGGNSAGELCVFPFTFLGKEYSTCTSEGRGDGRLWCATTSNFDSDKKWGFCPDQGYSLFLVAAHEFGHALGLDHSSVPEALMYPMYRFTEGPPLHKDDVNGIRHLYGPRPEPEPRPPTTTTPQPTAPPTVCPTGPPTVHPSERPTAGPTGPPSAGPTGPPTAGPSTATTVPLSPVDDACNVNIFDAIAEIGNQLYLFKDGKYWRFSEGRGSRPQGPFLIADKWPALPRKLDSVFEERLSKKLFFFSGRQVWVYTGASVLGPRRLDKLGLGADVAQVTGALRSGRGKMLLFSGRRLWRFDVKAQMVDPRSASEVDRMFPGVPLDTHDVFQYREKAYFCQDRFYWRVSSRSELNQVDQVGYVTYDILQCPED
# Procedure, shortened: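 PC-3 cells at 80% confluence were washed with PBS and treated in serum-free medium (24 h, 37°C). Conditioned medium was mixed 0.75:0.25 with sample buffer lacking mercaptoethanol and run on 10% SDS gels copolymerized with gelatin (1 mg/mL). MMP-9 lysis zones were quantified as % activity relative to vehicle. Three experiments, mean ± SEM.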
# LNCaP [12] = assay: Inhibition of clonogenic potential of human LNCAP cells grown on semi-soft agar medium assessed as relative colony size ratio at cytotoxic IC50 level incubated for 2 weeks post dose by crystal violet staining based light microscopy (reference value: 1 +/- 0.3); type: functional; procedure, shortened: as §4
# [13] = Inhibition of clonogenic potential of human PC3 cells grown on semi-soft agar medium assessed as relative colony size ratio at cytotoxic IC50 level incubated for 2 weeks post dose by crystal violet staining based light microscopy (reference value: 1 +/- 0.3); type: functional, PC-3; procedure, shortened: as §4
Structure (SMILES),IC50 [1],IC50 [2],IC50 (LNCaP [3]),further results
COc1ccccc1N1C2=C(C(=O)CCC2)[C@]2(O)C(=O)c3ccccc3[C@]12O (racemic),> 100 µg/mL,> 100 µg/mL,> 100 µg/mL,
Cc1ccc(N2C3=C(C(=O)CC(C)(C)C3)[C@]3(O)C(=O)c4ccccc4[C@]23O)cc1C (racemic),> 100 µg/mL,> 100 µg/mL,> 100 µg/mL,
COc1ccccc1N1C2=C(C(=O)CC(C)(C)C2)[C@]2(O)C(=O)c3ccccc3[C@]12O (racemic),> 100 µg/mL,> 100 µg/mL,> 100 µg/mL,
COc1cccc(N2C3=C(C(=O)CC(C)(C)C3)[C@]3(O)C(=O)c4ccccc4[C@]23O)c1 (racemic),> 100 µg/mL,> 100 µg/mL,> 100 µg/mL,
CC1(C)CC(=O)C2=C(C1)N(c1ccc(Br)cc1)[C@@]1(O)c3ccccc3C(=O)[C@@]21O (racemic),> 100 µg/mL,> 100 µg/mL,> 100 µg/mL,
Cc1ccc(N2C3=C(C(=O)CCC3)[C@]3(O)C(=O)c4ccccc4[C@]23O)cc1 (racemic),> 100 µg/mL,> 100 µg/mL,> 100 µg/mL,
COc1ccc(N2C3=C(C(=O)CCC3)[C@]3(O)C(=O)c4ccccc4[C@]23O)cc1 (racemic),> 100 µg/mL,> 100 µg/mL,> 100 µg/mL,
Cc1ccc(N2C3=C(C(=O)CCC3)[C@]3(O)C(=O)c4ccccc4[C@]23O)c(C)c1 (racemic),> 100 µg/mL,> 100 µg/mL,> 100 µg/mL,
Cc1ccc(N2C3=C(C(=O)CCC3)[C@]3(O)C(=O)c4ccccc4[C@]23O)cc1C (racemic),> 100 µg/mL,> 100 µg/mL,> 100 µg/mL,
COc1cccc(N2C3=C(C(=O)CCC3)[C@]3(O)C(=O)c4ccccc4[C@]23O)c1 (racemic),> 100 µg/mL,> 100 µg/mL,> 100 µg/mL,
Cc1cc(C)cc(N2C3=C(C(=O)CCC3)[C@]3(O)C(=O)c4ccccc4[C@]23O)c1 (racemic),> 100 µg/mL,> 100 µg/mL,> 100 µg/mL,
COc1ccc(N2C3=C(C(=O)CC(C)(C)C3)[C@]3(O)C(=O)c4ccccc4[C@]23O)cc1 (racemic),> 100 µg/mL,> 100 µg/mL,> 100 µg/mL,
COc1ccc(N2C3=C(C(=O)CCC3)[C@]3(O)C(=O)c4ccccc4[C@]23O)c(OC)c1 (racemic),> 100 µg/mL,> 100 µg/mL,> 100 µg/mL,
Cc1cccc(N2C3=C(C(=O)CC(C)(C)C3)[C@]3(O)C(=O)c4ccccc4[C@]23O)c1 (racemic),> 100 µg/mL,> 100 µg/mL,> 100 µg/mL,
Cc1cccc(N2C3=C(C(=O)CCC3)[C@]3(O)C(=O)c4ccccc4[C@]23O)c1 (racemic),> 100 µg/mL,> 100 µg/mL,> 100 µg/mL,
Cc1ccc(N2C3=C(C(=O)CC(C)(C)C3)[C@]3(O)C(=O)c4ccccc4[C@]23O)cc1 (racemic),> 100 µg/mL,> 100 µg/mL,> 100 µg/mL,
CC1(C)CC(=O)C2=C(C1)N(c1ccc(Cl)cc1)[C@@]1(O)c3ccccc3C(=O)[C@@]21O (racemic),> 100 µg/mL,76.6 µg/mL,66.2 µg/mL,inhibition (MAT-Ly-Lu): Dose-dependent effect; inhibition (PC-3 [4]): Dose-dependent effect; inhibition (LNCaP [3]): Dose-dependent effect
COc1cc(N2C3=C(C(=O)CC(C)(C)C3)[C@]3(O)C(=O)c4ccccc4[C@]23O)cc(OC)c1OC (racemic),> 100 µg/mL,> 100 µg/mL,> 100 µg/mL,

Structure (SMILES),IC50 [1],IC50 [2],IC50 (LNCaP [3]),further results
COc1ccc(N2C3=C(C(=O)CCC3)[C@]3(O)C(=O)c4ccccc4[C@]23O)cc1OC (racemic),> 100 µg/mL,> 100 µg/mL,> 100 µg/mL,
COc1ccc(OC)c(N2C3=C(C(=O)CC(C)(C)C3)[C@]3(O)C(=O)c4ccccc4[C@]23O)c1 (racemic),> 100 µg/mL,> 100 µg/mL,> 100 µg/mL,
O=C1CCCC2=C1[C@]1(O)C(=O)c3ccccc3[C@]1(O)N2c1ccc(Cl)cc1 (racemic),> 100 µg/mL,67.9 µg/mL,79.2 µg/mL,inhibition (MAT-Ly-Lu): Dose-dependent effect; inhibition (PC-3 [4]): Dose-dependent effect; inhibition (LNCaP [3]): Dose-dependent effect
Cc1ccccc1N1C2=C(C(=O)CCC2)[C@]2(O)C(=O)c3ccccc3[C@]12O (racemic),> 100 µg/mL,> 100 µg/mL,> 100 µg/mL,
Cc1ccccc1N1C2=C(C(=O)CC(C)(C)C2)[C@]2(O)C(=O)c3ccccc3[C@]12O (racemic),> 100 µg/mL,> 100 µg/mL,> 100 µg/mL,
COc1ccc(N2C3=C(C(=O)CC(C)(C)C3)[C@]3(O)C(=O)c4ccccc4[C@]23O)c(OC)c1 (racemic),> 100 µg/mL,> 100 µg/mL,> 100 µg/mL,
Cc1ccc(C)c(N2C3=C(C(=O)CC(C)(C)C3)[C@]3(O)C(=O)c4ccccc4[C@]23O)c1 (racemic),> 100 µg/mL,> 100 µg/mL,> 100 µg/mL,
Cc1ccc(C)c(N2C3=C(C(=O)CCC3)[C@]3(O)C(=O)c4ccccc4[C@]23O)c1 (racemic),> 100 µg/mL,> 100 µg/mL,> 100 µg/mL,
CC1(C)CC(=O)C2=C(C1)N(c1ccc(Cl)c(Cl)c1)[C@@]1(O)c3ccccc3C(=O)[C@@]21O (racemic),5.96 µg/mL,10.7 µg/mL,9.57 µg/mL,inhibition (MAT-Ly-Lu): Dose-dependent effect; Activity [5]: 0%; inhibition (PC-3 [4]): Dose-dependent effect; Ratio [6]: 0.16; inhibition (LNCaP [3]): Dose-dependent effect; Activity [7]: 6.35%; inhibition (PC-3 [8]): Active; inhibition (LNCaP [9]): Active; Activity (LNCaP [10]): 0%; inhibition [11]: Active; Ratio (LNCaP [12]): 0; Ratio [13]: 0
COc1ccc(OC)c(N2C3=C(C(=O)CCC3)[C@]3(O)C(=O)c4ccccc4[C@]23O)c1,> 100 µg/mL,> 100 µg/mL,> 100 µg/mL,
COc1ccc(N2C3=C(C(=O)CC(C)(C)C3)[C@]3(O)C(=O)c4ccccc4[C@]23O)cc1OC (racemic),> 100 µg/mL,> 100 µg/mL,> 100 µg/mL,
COc1cc(N2C3=C(C(=O)CCC3)[C@]3(O)C(=O)c4ccccc4[C@]23O)cc(OC)c1OC (racemic),> 100 µg/mL,> 100 µg/mL,> 100 µg/mL,
O=C1CCCC2=C1[C@]1(O)C(=O)c3ccccc3[C@]1(O)N2c1ccc(Br)cc1 (racemic),> 100 µg/mL,> 100 µg/mL,> 100 µg/mL,
Cc1cc(N)c2ccccc2[n+]1CCCCCCCCCC[n+]1c(C)cc(N)c2ccccc21 [DEQUALINIUM],10.3 µg/mL,24.6 µg/mL,4.94 µg/mL,inhibition (MAT-Ly-Lu): Dose-dependent effect; inhibition (PC-3 [4]): Dose-dependent effect; inhibition (LNCaP [3]): Dose-dependent effect
Cc1ccc(N2C3=C(C(=O)CC(C)(C)C3)[C@]3(O)C(=O)c4ccccc4[C@]23O)c(C)c1 (racemic),> 100 µg/mL,> 100 µg/mL,> 100 µg/mL,
O=C1CCCC2=C1[C@]1(O)C(=O)c3ccccc3[C@]1(O)N2c1ccc(Cl)c(Cl)c1 (racemic),75.2 µg/mL,47.8 µg/mL,53.9 µg/mL,inhibition (MAT-Ly-Lu): Dose-dependent effect; inhibition (PC-3 [4]): Dose-dependent effect; inhibition (LNCaP [3]): Dose-dependent effect
Cc1cc(C)cc(N2C3=C(C(=O)CC(C)(C)C3)[C@]3(O)C(=O)c4ccccc4[C@]23O)c1 (racemic),> 100 µg/mL,> 100 µg/mL,> 100 µg/mL,

# Reference: ChEMBL document CHEMBL3414540, “Synthesis, crystal structure and effect of indeno[1,2-b]indole derivatives on prostate cancer in vitro. Potential effect against MMP-9” (Eur J Med Chem, 2015)
